In article PMC5299031 (Structure (London, England : 1993), 2017):
Ends that are not written are not given here. * marks the point of attachment. FITC = O=C1OC2(c3ccc(O)cc3Oc3cc(O)ccc32)c2ccc(NC(=S)*)cc21

How the values were obtained:
[1] = system: COP1 WD40 domain; assay: Flag-immunoprecipitation; type: cell-based, human; conditions: 293T cells; anti-Flag IP, western blot anti-COP1; Figure 1C lanes 6–8
[2] = system: STK40 kinase-homology domain (aa 22–339); assay: Thermal shift assay; type: binding, human; conditions: summary statement (Highlights)
[3] = system: partially purified full-length STK40; conditions: single ATP concentration (0.2mM); ref Murphy et al., 2014; cited from earlier work
[4] = biological target: T1, purified human COP1 WD40 β propeller (386-731) (human, UniProt Q8NHY2 386-731); assay: fluorescence polarisation
T1 sequence (Q8NHY2 386-731): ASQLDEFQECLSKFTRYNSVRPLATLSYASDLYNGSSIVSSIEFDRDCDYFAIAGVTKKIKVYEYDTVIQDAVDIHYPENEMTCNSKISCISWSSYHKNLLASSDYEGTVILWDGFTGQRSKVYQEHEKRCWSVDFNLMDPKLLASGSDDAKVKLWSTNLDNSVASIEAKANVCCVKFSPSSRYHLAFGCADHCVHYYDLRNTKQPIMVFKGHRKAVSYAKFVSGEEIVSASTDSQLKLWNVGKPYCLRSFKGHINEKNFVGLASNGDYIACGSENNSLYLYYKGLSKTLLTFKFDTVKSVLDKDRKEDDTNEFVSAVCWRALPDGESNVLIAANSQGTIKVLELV

[5] = biological target: COP1 WD40 domain (386–731); type: binding, human; conditions: same competition assay; 25 nM FITC-peptide, 1500 nM COP1 WD40 (386–731)
[6] = biological target: T1, purified human COP1 WD40 β propeller …; assay: fluorescence polarisation; remark: listed apart in the source
[7] = system: endogenous COP1; assay: Flag-immunoprecipitation in 293T cells: endogenous COP1; type: cell-based, human; conditions: anti-Flag IP, western blot anti-COP1, Figure 1C, black arrow
How it was run: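 Human 293T cells grown in standard medium were transiently transfected with Flag-tagged STK40 constructs in pcDNA3.0 plus COP1 in pTriEx1.1. Lysates and eluates were run on 4–20% gradient gels and immunoblotted for Flag and COP1.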

In the case of “SSLSGPLQVVPDI [12 residue peptide fused to GFP]”, the “association with / recovery of COP1 WD40 domain” value [1] is reported as “recovers the COP1 WD40 domain, but less efficiently than full-length STK40”.

In the case of `Nc1ncnc2c1ncn2[C@@H]1O[C@H](COP(=O)(O)OP(=O)(O)OP(=O)(O)O)[C@@H](O)[C@H]1O` [ATP], the “ATP binding by STK40 kinase homology domain” value [2] is given as “does not bind ATP” and the “ATP binding by full-length STK40” value [3] is given as “no ATP binding”.

B1: purified STK40 KHD+20 (22-359) (domain or fragment, human, UniProt Q8N2I9 22-359, looked up)
chain: SGISGNNAKRAGPFILGPRLGNSPVPSIVQCLARKDGTDDFYQLKILTLEERGDQGIESQEERQGKMLLHTEYSLLSLLHTQDGVVHHHGLFQDRTCEIVEDTESSRMVKKMKKRICLVLDCLCAHDFSDKTADLINLQHYVIKEKRLSERETVVIFYDVVRVVEALHQKNIVHRDLKLGNMVLNKRTHRITITNFCLGKHLVSEGDLLKDQRGSPAYISPDVLSGRPYRGKPSDMWALGVVLFTMLYGQFPFYDSIPQELFRKIKAAEYTIPEDGRVSENTVCLIRKLLVLDPQQRLAAADVLEALSAIIASWQSLSSLSGPLQVVPDIDDQMSNAD
B1 showed a Ki [4] of 1200 ± 100 nM.

B2: KHD containing a C-terminal extension of 20 amino acids: KHD containing a C-terminal extension of 20 amino acids encompassing the COP1-binding peptide (protein)
chain: SGISGNNAKRAGPFILGPRLGNSPVPSIVQCLARKDGTDDFYQLKILTLEERGDQGIESQEERQGKMLLHTEYSLLSLLHTQDGVVHHHGLFQDRTCEIVEDTESSRMVKKMKKRICLVLDCLCAHDFSDKTADLINLQHYVIKEKRLSERETVVIFYDVVRVVEALHQKNIVHRDLKLGNMVLNKRTHRITITNFCLGKHLVSEGDLLKDQRGSPAYISPDVLSGRPYRGKPSDMWALGVVLFTMLYGQFPFYDSIPQELFRKIKAAEYTIPEDGRVSENTVCLIRKLLVLDPQQRLAAADVLEALSAIIASWQSLSSLSGPLQVVPDIDDQMSNAD
modifications: left off: His tag, N-terminal, cleaved
With B2 the “apparent Ki relative to isolated STK40 peptide (in words)” value [5] was “lower apparent Ki than the isolated peptide”.

Work on {FITC}-SSLSGPLQVVPD [STK40 peptide FITC-SSLSGPLQVVPD] yielded a Kd [6] of 3100 ± 600 nM.

B3: KHD: construct of STK40 containing only the central kinase homology domain (KHD) (protein)
chain: SGISGNNAKRAGPFILGPRLGNSPVPSIVQCLARKDGTDDFYQLKILTLEERGDQGIESQEERQGKMLLHTEYSLLSLLHTQDGVVHHHGLFQDRTCEIVEDTESSRMVKKMKKRICLVLDCLCAHDFSDKTADLINLQHYVIKEKRLSERETVVIFYDVVRVVEALHQKNIVHRDLKLGNMVLNKRTHRITITNFCLGKHLVSEGDLLKDQRGSPAYISPDVLSGRPYRGKPSDMWALGVVLFTMLYGQFPFYDSIPQELFRKIKAAEYTIPEDGRVSENTVCLIRKLLVLDPQQRLAAADVLEALSAIIASWQSLS
modifications: left off: His tag, N-terminal, cleaved
In the case of B3, the “association with / recovery of COP1 WD40 domain” value [1] is reported as “unable to recover detectable quantities of the COP1 WD40 domain”.

B4: Full-length STK40: N-terminal Flag-tagged full-length STK40 (FLAG, HA tags in HeLa tandem IP) (protein)
chain: MKRRASDRGAGETSARAKALGSGISGNNAKRAGPFILGPRLGNSPVPSIVQCLARKDGTDDFYQLKILTLEERGDQGIESQEERQGKMLLHTEYSLLSLLHTQDGVVHHHGLFQDRTCEIVEDTESSRMVKKMKKRICLVLDCLCAHDFSDKTADLINLQHYVIKEKRLSERETVVIFYDVVRVVEALHQKNIVHRDLKLGNMVLNKRTHRITITNFCLGKHLVSEGDLLKDQRGSPAYISPDVLSGRPYRGKPSDMWALGVVLFTMLYGQFPFYDSIPQELFRKIKAAEYTIPEDGRVSENTVCLIRKLLVLDPQQRLAAADVLEALSAIIASWQSLSSLSGPLQVVPDIDDQMSNADSSQEAKVTEECSQYEFENYMRQQLLLAEEKSSIHDARSWVPKRQFGSAPPVRRLGHDAQPMTSLDTAILAQRYLRK
modifications: left off: Flag, N-terminal, kept
For B4, the “immunoprecipitation with endogenous COP1” value [7] was “immunoprecipitates with endogenous COP1”.
